{"source": "PubChem BioAssay", "key": {"[1]": {"target": "Potassium voltage-gated channel subfamily E member 1 (Homo sapiens) + Potassium voltage-gated channel subfamily KQT member 1 (Homo sapiens) (UniProt P15382+P51787)", "sequence (P51787 whole entry, looked up)": "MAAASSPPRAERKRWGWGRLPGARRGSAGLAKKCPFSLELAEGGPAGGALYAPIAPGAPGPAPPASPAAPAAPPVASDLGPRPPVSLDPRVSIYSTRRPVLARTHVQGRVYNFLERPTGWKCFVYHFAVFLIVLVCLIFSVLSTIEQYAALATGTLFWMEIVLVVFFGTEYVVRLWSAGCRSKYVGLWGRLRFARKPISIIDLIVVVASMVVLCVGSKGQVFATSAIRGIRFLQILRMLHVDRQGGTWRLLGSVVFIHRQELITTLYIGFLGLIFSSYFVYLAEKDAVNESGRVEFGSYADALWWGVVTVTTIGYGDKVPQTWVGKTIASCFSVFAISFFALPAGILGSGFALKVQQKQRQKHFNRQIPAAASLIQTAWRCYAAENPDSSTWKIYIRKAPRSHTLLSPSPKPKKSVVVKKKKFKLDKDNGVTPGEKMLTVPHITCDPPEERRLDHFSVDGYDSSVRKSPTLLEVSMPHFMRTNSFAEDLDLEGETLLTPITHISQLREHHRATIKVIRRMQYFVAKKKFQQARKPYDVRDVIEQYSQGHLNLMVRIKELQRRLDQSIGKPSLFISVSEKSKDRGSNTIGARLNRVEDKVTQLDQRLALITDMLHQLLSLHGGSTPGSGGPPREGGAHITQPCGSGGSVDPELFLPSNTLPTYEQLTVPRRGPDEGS", "assay": "KCNQ1/KCNE1 complex potentiators, confirmation, selectivity assay for KCNQ1 potentiator project, thallium flux, CHO-K1 KCNQ1/E1 cells (AID 493186;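 active means mean duplicate activation above the buffer control mean plus 5 SD of those controls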)", "conditions": "FluxOR thallium flux, at 10 µM", "summary_of_the_method": "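Test system: CHO-K1 cells with KCNQ1/E1; dosing: one test concentration; signal: FluxOR Tl+ flux fluorescence, kinetic read; incubation: 90-min dye loading then 20-min compound exposure, both at room temperature; read-out basis: percent of R-L3 effect over buffer; replication: duplicate wells per compound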"}, "[2]": {"target": "Short transient receptor potential channel 4 (Mus musculus) (UniProt Q9QUQ5)", "sequence (Q9QUQ5 whole entry, looked up)": "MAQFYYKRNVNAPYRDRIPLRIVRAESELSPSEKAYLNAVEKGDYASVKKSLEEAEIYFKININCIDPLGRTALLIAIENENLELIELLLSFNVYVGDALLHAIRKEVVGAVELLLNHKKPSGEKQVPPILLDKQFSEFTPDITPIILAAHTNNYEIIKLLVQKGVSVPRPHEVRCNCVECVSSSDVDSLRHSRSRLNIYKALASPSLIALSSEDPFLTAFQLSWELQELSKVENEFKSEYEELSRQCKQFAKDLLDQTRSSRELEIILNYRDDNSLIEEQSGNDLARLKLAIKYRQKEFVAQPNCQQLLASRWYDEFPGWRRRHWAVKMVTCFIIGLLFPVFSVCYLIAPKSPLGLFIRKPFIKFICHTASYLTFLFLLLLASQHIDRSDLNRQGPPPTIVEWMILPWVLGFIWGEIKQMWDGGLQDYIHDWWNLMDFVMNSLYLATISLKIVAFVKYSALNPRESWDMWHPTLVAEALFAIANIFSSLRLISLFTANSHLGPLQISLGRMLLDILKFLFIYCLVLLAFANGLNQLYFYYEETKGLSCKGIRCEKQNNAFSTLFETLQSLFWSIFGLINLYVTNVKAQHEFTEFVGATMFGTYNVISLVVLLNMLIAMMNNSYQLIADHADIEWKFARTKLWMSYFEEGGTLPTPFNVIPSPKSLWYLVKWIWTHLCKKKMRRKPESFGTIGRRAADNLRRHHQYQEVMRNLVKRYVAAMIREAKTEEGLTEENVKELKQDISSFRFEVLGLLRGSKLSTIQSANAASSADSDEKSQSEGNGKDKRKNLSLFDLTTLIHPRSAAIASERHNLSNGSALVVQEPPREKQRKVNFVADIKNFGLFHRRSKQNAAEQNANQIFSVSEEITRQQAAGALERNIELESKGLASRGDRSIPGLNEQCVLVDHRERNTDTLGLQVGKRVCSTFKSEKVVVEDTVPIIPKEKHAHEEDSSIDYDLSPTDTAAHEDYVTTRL", "assay": "mouse TRPC4 channel inhibitors, dose response, cell-based, HEK293 TRPC4/mu-opioid, Fluo-4 calcium (AID 434942)", "conditions": "HEK293 TRPC4/mu-opioid cells, DAMGO-evoked Fluo-4 calcium ratio; series mostly up to 20 µM"}}, "note": "For some assays here: Potency and affinity values are given separately. Activity calls are given as the source filed them.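 How the source made its calls, unless noted: active means primary screen inhibitor hit that blocks the TRPC4 channel at some tested dose, yielding a dose curve; inactive means the rest.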"}
{"smiles": "C=CCSc1nc2c(c(=O)[nH]c(=O)n2C)n1C/C=C(/C)Cl", "values": [{"measurement": "outcome", "setting": "[1]", "result": "inactive"}]}
{"smiles": "Cc1cc(C)cc(N/C(N)=N/c2nc(C)cc(C)n2)c1", "values": [{"measurement": "outcome", "setting": "[1]", "result": "inactive"}]}
{"smiles": "O=C(Nc1cccc(Cl)c1)c1cnn2cccnc12", "values": [{"measurement": "outcome", "setting": "[2]", "result": "inactive"}]}
{"smiles": "Cc1cccc(Cc2c(C)nc3c(C(=O)NCc4ccco4)cnn3c2C)c1", "values": [{"measurement": "outcome", "setting": "[2]", "result": "inactive"}]}
{"smiles": "CN(C)CCOc1cc(Cl)cc(Cl)c1", "values": [{"measurement": "outcome", "setting": "[2]", "result": "inactive"}]}
{"smiles": "Cc1cc(-c2ccc(C)c(S(=O)(=O)N3CCN(c4ccccn4)CC3)c2)on1", "values": [{"measurement": "outcome", "setting": "[2]", "result": "inactive"}]}
{"smiles": "Brc1ccccc1CN1CCN(Cc2c[nH]c3ccccc23)CC1", "values": [{"measurement": "outcome", "setting": "[1]", "result": "inactive"}]}
{"smiles": "O=C(O)CCNc1nc(-c2ccccc2)c2cc(Br)ccc2n1", "values": [{"measurement": "outcome", "setting": "[2]", "result": "inactive"}]}
{"smiles": "CC(C1CC2CCC1C2)n1c(-c2cccs2)n[nH]c1=S", "note": "(centres undefined)", "values": [{"measurement": "outcome", "setting": "[1]", "result": "inactive"}]}
{"smiles": "COc1cc(NS(=O)(=O)c2ccc3ccccc3c2)c2ncccc2c1", "values": [{"measurement": "outcome", "setting": "[1]", "result": "inactive"}]}
{"smiles": "CN(C)CC(CCC(CN(C)C)C(O)(c1ccccc1)c1ccccc1)C(O)(c1ccccc1)c1ccccc1", "note": "(centres undefined)", "values": [{"measurement": "outcome", "setting": "[1]", "result": "inactive"}]}
{"smiles": "CCSC1=N/C(=C\\c2ccc(OC)cc2)C(=O)N1", "values": [{"measurement": "outcome", "setting": "[2]", "result": "inactive"}]}
{"smiles": "CCCCn1c(SCC(=O)N2c3ccccc3Sc3ccccc32)nc2c1c(=O)n(C)c(=O)n2C", "values": [{"measurement": "outcome", "setting": "[2]", "result": "inactive"}]}
{"smiles": "CC(C)c1c(O)nc(SCCN(C)C)[nH]c1=O", "values": [{"measurement": "outcome", "setting": "[2]", "result": "inactive"}]}
